# ChEMBL document CHEMBL1255444, “In vitro antibacterial activities of JNJ-Q2, a new broad-spectrum fluoroquinolone” (Antimicrob Agents Chemother, 2010)
# Key:
# [1] = system: Streptococcus pneumoniae; test: Antibacterial activity against Streptococcus pneumoniae isolate OC6608 assessed as log reduction in bacterial growth at 4 times MIC measured at 24 hrs by time-kill assay; type: functional
# In short: (§1)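 Drug was diluted from 50× stocks made in water or acidified water. Samples were taken at 6 and 24 h and serially diluted onto TSA-5% sheep blood plates. Plates were incubated 20–24 h at 37°C in 5% CO2 before counting CFU. Log10 titer change is given relative to the starting inoculum.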
# [2] = Dissociation constant, pKa of the compound; type: physicochemical
# [3] = system: Streptococcus pneumoniae; test: Antibacterial activity against Streptococcus pneumoniae ATCC 49619 by broth microdilution method; type: functional
# In short: (§2)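 MICs by CLSI M07-A7 broth microdilution in cation-adjusted Mueller-Hinton medium. For S. pneumoniae the medium was supplemented with 5% lysed horse blood. CLSI quality control strains were run alongside as appropriate.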
# [4] = system: Streptococcus agalactiae; test: Antibacterial activity against Streptococcus agalactiae by broth microdilution method; type: functional; in short: as §2
# [5] = Antibacterial activity against Streptococcus sp. group C by broth microdilution method; type: functional
# In short: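 MICs by broth microdilution following CLSI M07-A7 in cation-adjusted Mueller-Hinton medium, using isolates from the J&JPRD culture collection. CLSI quality control strains were included as appropriate.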
# [6] = system: Enterococcus faecalis; test: Antibacterial activity against Enterococcus faecalis ATCC 29212 by broth microdilution method; type: functional; in short: as §2
# [7] = system: Haemophilus influenzae; test: Antibacterial activity against Haemophilus influenzae by broth microdilution method; type: functional; in short: as §2
# [8] = system: Escherichia coli; test: Antibacterial activity against ciprofloxacin-resistant Escherichia coli by broth microdilution method; type: functional
# In short: (§3)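 CLSI M07-A7 broth microdilution MIC. Medium was cation-adjusted Mueller-Hinton broth. For S. pneumoniae it was Mueller-Hinton supplemented with 5% lysed horse blood. CLSI quality-control strains were included as appropriate.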
# [9] = system: Serratia marcescens; test: Antibacterial activity against Serratia marcescens by broth microdilution method; type: functional; in short: as §2
# [10] = system: Proteus mirabilis; test: Antibacterial activity against Proteus mirabilis by broth microdilution method; type: functional; in short: as §2
# [11] = system: Providencia stuartii; test: Ratio of Levofloxacin MIC90 to compound MIC90 for Providencia stuartii; type: functional
# [12] = system: Streptococcus pneumoniae; test: Antibacterial activity against Streptococcus pneumoniae isolate OC7189 assessed as log reduction in bacterial growth at 4 times MIC measured at 6 hrs by time-kill assay; type: functional; in short: as §1
# [13] = system: Streptococcus pneumoniae; test: Antibacterial activity against Streptococcus pneumoniae isolate OC6608 assessed as log reduction in bacterial growth at 2 times MIC measured at 6 hrs by time-kill assay; type: functional; in short: as §1
# [14] = system: Streptococcus pneumoniae; test: Antibacterial activity against Streptococcus pneumoniae isolate OC7376 assessed as log reduction in bacterial growth at 4 times MIC measured at 6 hrs by time-kill assay; type: functional; in short: as §1
# [15] = system: Streptococcus pneumoniae; test: Antibacterial activity against Streptococcus pneumoniae isolate OC7376 assessed as log reduction in bacterial growth at 2 times MIC measured at 24 hrs by time-kill assay; type: functional; in short: as §1
# [16] = system: Streptococcus pneumoniae; test: Antibacterial activity against Streptococcus pneumoniae isolate OC6790 assessed as log reduction in bacterial growth at 4 times MIC measured at 6 hrs by time-kill assay; type: functional; in short: as §1
# [17] = system: Streptococcus pneumoniae; test: Antibacterial activity against Streptococcus pneumoniae isolate OC7368 assessed as log reduction in bacterial growth at 2 times MIC measured at 6 hrs by time-kill assay; type: functional; in short: as §1
# [18] = system: Streptococcus pneumoniae; test: Antibacterial activity against Streptococcus pneumoniae isolate OC7348 assessed as log reduction in bacterial growth at 4 times MIC measured at 24 hrs by time-kill assay; type: functional; in short: as §1
# [19] = system: Streptococcus pneumoniae; test: Antibacterial activity against Streptococcus pneumoniae isolate OC6610 assessed as log reduction in bacterial growth at 2 times MIC measured at 6 hrs by time-kill assay; type: functional; in short: as §1
# [20] = system: Streptococcus pneumoniae; test: Antibacterial activity against Streptococcus pneumoniae isolate OC6610 assessed as log reduction in bacterial growth at 4 times MIC measured at 6 hrs by time-kill assay; type: functional; in short: as §1
# [21] = system: Streptococcus pneumoniae; test: Antibacterial activity against Streptococcus pneumoniae isolate OC6610 assessed as log reduction in bacterial growth at 2 times MIC measured at 24 hrs by time-kill assay; type: functional; in short: as §1
# [22] = system: Staphylococcus aureus; test: Antibacterial activity against methicillin-resistant Staphylococcus aureus isolate OC11223 by broth microdilution method; type: functional; in short: as §3
# [23] = system: Staphylococcus aureus; test: Antibacterial activity against methicillin-resistant Staphylococcus aureus isolate OC11696 by broth microdilution method; type: functional; in short: as §3
# [24] = system: Staphylococcus aureus; test: Antibacterial activity against methicillin-resistant Staphylococcus aureus isolate OC4222 harboring gyrA S84L and parC S80F mutant gene by broth microdilution method; type: functional; in short: as §3
# [25] = system: Staphylococcus aureus; test: Antibacterial activity against methicillin-resistant Staphylococcus aureus isolate OC11521 harboring gyrA S84L/S85P, parC E84G mutant gene by broth microdilution method; type: functional; in short: as §3
# [26] = system: Staphylococcus aureus; test: Antibacterial activity against methicillin-resistant Staphylococcus aureus isolate OC8525 harboring wild type quinolone resistance-determining region assessed as log reduction in bacterial growth at 2 times MIC measured at 24 hrs by time-kill assay; type: functional
# In short: (§4)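 Overnight MRSA cultures were diluted into fresh cation-adjusted Mueller-Hinton broth to about 5 × 10^6 CFU/ml. […] Samples were plated serially diluted on trypticase soy agar, and CFU were counted after 20-24 h at 37°C. Value is the log10 decrease at 24 h from the starting inoculum; detection limit 100 CFU.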
# [27] = system: Staphylococcus aureus; test: Antibacterial activity against methicillin-resistant Staphylococcus aureus isolate OC11696 assessed as log reduction in bacterial growth at 2 times MIC measured at 24 hrs by time-kill assay; type: functional; in short: as §4
# [28] = system: Staphylococcus aureus; test: Antibacterial activity against methicillin-resistant Staphylococcus aureus isolate OC11696 assessed as log reduction in bacterial growth at 4 times MIC measured at 24 hrs by time-kill assay; type: functional; in short: as §4
# [29] = system: Staphylococcus aureus; test: Antibacterial activity against methicillin-resistant Staphylococcus aureus isolate OC12501 assessed as log reduction in bacterial growth at 4 times MIC measured at 24 hrs by time-kill assay; type: functional; in short: as §4
# [30] = system: Staphylococcus aureus; test: Antibacterial activity against methicillin-resistant Staphylococcus aureus isolate OC17042 harboring gyrA S84L/G106D, parC S80F and parE D732N mutant gene assessed as log reduction in bacterial growth at 2 times MIC measured at 24 hrs by time-kill assay; type: functional; in short: as §4
# [31] = system: Staphylococcus aureus; test: Antibacterial activity against methicillin-resistant Staphylococcus aureus isolate OC11521 harboring gyrA S84L/S85P, parC E84G mutant gene assessed as log reduction in bacterial growth at 4 times MIC measured at 24 hrs by time-kill assay; type: functional; in short: as §4
# [32] = system: Streptococcus pneumoniae; test: Antibacterial activity against Streptococcus pneumoniae OC7452 harboring parC S79Y mutant gene by agar dilution method; type: functional
# In short: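 MICs for the resistance-selection studies were determined by CLSI agar dilution on Mueller-Hinton medium. For S. pneumoniae the medium was supplemented with 5% lysed horse blood. For MRSA fluctuation-assay strains an arithmetic agar dilution scheme was used for a more precise MIC.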
# [33] = system: Staphylococcus aureus; test: Antibacterial activity against methicillin-resistant Staphylococcus aureus isolate OC8532 harboring wild type quinolone resistance-determining region by agar dilution method; type: functional
# In short: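 CLSI agar dilution MIC on cation-adjusted Mueller-Hinton medium. These were the MIC values used for the resistance studies, and CLSI quality-control strains were included as appropriate.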
compound,measurement,setting,value
COc1c(N2CCC/C(=C(\F)CN)C2)c(F)cc2c(=O)c(C(=O)O)cn(C3CC3)c12 [ACORAFLOXACIN],deltalog10CFU/ml,[1],7.1
same,pKa,[2],6.13
same,MIC50,[3],0.015 µg/mL
same,MIC90,[3],0.12 µg/mL
same,MIC50,[4],0.015 µg/mL
same,MIC90,[4],0.015 µg/mL
same,MIC50,[5],0.008 µg/mL
same,MIC90,[5],0.015 µg/mL
same,MIC50,[6],0.06 µg/mL
same,MIC90,[6],0.5 µg/mL
same,MIC,[7],0.008 µg/mL
same,MIC50,[7],0.008 µg/mL
same,MIC90,[7],0.015 µg/mL
same,MIC50,[8],4 µg/mL
same,MIC90,[8],16 µg/mL
same,MIC50,[9],0.5 µg/mL
same,MIC90,[9],1 µg/mL
same,MIC50,[10],0.25 µg/mL
same,MIC90,[10],0.5 µg/mL
same,Ratio,[11],16
same,deltalog10CFU/ml,[12],4.2
same,deltalog10CFU/ml,[13],3.8
same,deltalog10CFU/ml,[14],5.3
same,deltalog10CFU/ml,[15],6.8
same,deltalog10CFU/ml,[16],3.6
same,deltalog10CFU/ml,[17],4
same,deltalog10CFU/ml,[18],6.5
same,deltalog10CFU/ml,[19],3.4
same,deltalog10CFU/ml,[20],3.5
same,deltalog10CFU/ml,[21],5
same,MIC,[22],0.008 µg/mL
same,MIC,[23],0.06 µg/mL
same,MIC,[24],0.5 µg/mL
same,MIC,[25],1 µg/mL
same,deltalog10CFU/ml,[26],5.1
same,deltalog10CFU/ml,[27],6.5
same,deltalog10CFU/ml,[28],6.5
same,deltalog10CFU/ml,[29],6.2
same,deltalog10CFU/ml,[30],3.8
same,deltalog10CFU/ml,[31],2.3
same,MIC,[32],0.015 µg/mL
same,MIC,[33],0.008 µg/mL
